KCNK3 block: human KCNK3 channel inhibition, primary screen; CHO-KCNK3 thallium flux, FluxOR fluorescence; active compounds read low; B-score at 10 µM; hit rate 0.84% among 340,000;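 active = B-score under library mean minus 4 SD, starting fluorescence ratio at most library mean plus 5 SD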;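 also: more negative B-score means stronger inhibition of thallium flux through KCNK3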
KCNQ1 pot: potentiates or activates the human KCNQ1 potassium channel; AID 2648; CHO-K1 KCNQ1, thallium flux FluxOR fluorescence; active compounds read high; B-score at 10 µM; hit rate 0.35% among 310,000;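 active = fluorescence ratio B-score, a plate-corrected score, at least three library SD, with initial intensity B-score within 5 SD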
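assay system = KCNQ1-transfected CHO-K1 cells | medium = assay buffer with matched DMSO | probe or stimulus = depolarizing K+/Tl+ stimulus, K2SO4 and Tl2SO4 each 12.5 mM in 5x stock | dosing = single dose | incubation = dye 90 min, compound 20 min, room temperature | detection = kinetic FluxOR fluorescence, 10 s baseline plus 110 s post-stimulus | evaluation = ratio B score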
KCNK9 inh: blocks the human KCNK9 two-pore domain potassium channel; Q9NPC2; HEK293 KCNK9, FluxOR thallium flux fluorescence; active compounds read low; B-score at 10 µM; hit rate 1.2% among 310,000;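 active = ratio B-score over 3 SD below the library mean, with starting fluorescence within 5 SD of its mean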;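 also: negative B-score means less thallium flux so channel inhibition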
Kir21 block: inhibitors of mouse Kir2.1 inward-rectifier potassium channel. B-score at 10 µM. P35561. HEK293-Kir2.1, FluxOR thallium flux fluorescence; active compounds read low. hit rate 0.85% among 310,000;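 active = fluorescence ratio B-score at or below minus 3 SD of library scores, with starting-brightness B-score within 2 SD, cut at about -4.2 in these data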;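 also: channel flux triggered by added potassium and thallium sulfate stimulus; B-score of peak minus minimum fluorescence over baseline after thallium stimulus; more negative B-score means stronger Kir2.1 block with less thallium influx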
Target sequence (P35561 whole entry, looked up): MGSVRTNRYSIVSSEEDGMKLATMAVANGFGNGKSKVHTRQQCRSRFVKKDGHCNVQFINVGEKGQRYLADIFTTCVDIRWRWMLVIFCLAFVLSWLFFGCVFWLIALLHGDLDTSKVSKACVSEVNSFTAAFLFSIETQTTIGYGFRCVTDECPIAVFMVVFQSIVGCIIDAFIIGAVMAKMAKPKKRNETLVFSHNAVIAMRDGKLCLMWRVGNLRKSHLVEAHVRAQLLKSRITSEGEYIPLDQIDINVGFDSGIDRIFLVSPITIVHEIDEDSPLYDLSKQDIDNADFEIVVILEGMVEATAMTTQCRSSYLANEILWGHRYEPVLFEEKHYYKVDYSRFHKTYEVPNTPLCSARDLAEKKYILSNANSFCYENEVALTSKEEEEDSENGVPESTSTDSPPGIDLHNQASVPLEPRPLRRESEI
KCNQ1 inh: blocks the human KCNQ1 potassium channel. P51787. CHO-K1 KCNQ1, FluxOR thallium flux fluorescence; active compounds read high. B-score at 10 µM. hit rate 1.3% among 310,000. AID 2642;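 active = compounds whose thallium flux B-score, printed positive for inhibition, exceeds three library SD while starting fluorescence stays within three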;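 also: channel opened by potassium depolarization with thallium stimulus after 20 min compound exposure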
hERG protect: shields human hERG channel from block by proarrhythmic agents | CHO-hERG, FluxOR thallium flux, dofetilide IC70 present | activation (rescue from dofetilide block), less the hit threshold, % at 10 µM | hit rate 0.51% among 310,000 | Q12809 | AID 1511;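 active = activation above the mean of controls blocked by dofetilide plus 5 SD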;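 also: thallium influx through hERG after potassium depolarization seen as dye fluorescence rise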
KCNK9 inh conf: human KCNK9 inhibitor confirmation; hit rate 43% among 4,900; AID 492992; shares compounds with KCNK9 inh; HEK293 KCNK9 cells, FluxOR thallium flux fluorescence; inhibition, % at 10 µM;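 active = thallium signal inhibited by more than 5 SD of the compound-free buffer control wells, on both duplicate plates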
Kir21 sel: mouse Kir2.1 off-target activity of KCNK9 modulators; shares compounds with KCNK9 inh; Kir2.1 cells, FluxOR thallium flux fluorescence; inhibition, % at 10 µM; hit rate 4% among 4,900; AID 492993;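 active = thallium signal drop more than 5 SD beyond the mean of the no-compound control wells, seen in both duplicate plates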;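 also: signal is fluorescence rise after thallium addition divided by baseline fluorescence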
KCNK9 uninduced: non-induced cell nonspecific activity of KCNK9 modulators; inhibition, % at 10 µM; shares compounds with KCNK9 inh; hit rate 40% among 4,900; non-induced KCNK9-HEK293, FluxOR thallium flux;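 active = thallium signal drop beyond 5 SD of the untreated control mean, on both duplicate plates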
Numbers stand for hits; . = inactive; / = not tested or not shown. An excerpt weighted towards active compounds, which were near 3.7% of everything screened.

SMILES	KCNK3 block	KCNQ1 pot	KCNK9 inh	Kir21 block	KCNQ1 inh	hERG protect	KCNK9 inh conf	Kir21 sel	KCNK9 uninduced
O=C1NN(c2ccc(F)c(Cl)c2)C(=O)/C1=C\c1cccc(OC(=O)c2cccs2)c1	.	.	.	.	.	.	.	.	.
O=C(Nc1ccncc1)c1c(F)c(F)c(F)c(F)c1F	.	.	-11	.	.	.	36%	.	28%
O=C(COc1ccc(Cl)cc1Cl)N1CCCN(C(=O)COc2ccc(Cl)cc2Cl)CC1	.	.	-11	.	.	.	36%	.	.
COc1cccc(CN(C)C(=O)CCN=C2NS(=O)(=O)c3ccccc32)c1	.	/	/	/	/	/	/	/	/
C/C(=N\NC(=S)NCc1ccccc1)c1ccc(C(C)(C)C)cc1	.	.	.	.	.	.	.	.	.
O=C(CCNS(=O)(=O)c1ccccc1F)N1CCN(S(=O)(=O)c2cccc(F)c2)CC1	.	.	.	.	.	.	/	/	/
C=CCn1c(SCC(=O)NCC)nc2sc3c(c2c1=O)CCC3	.	.	.	.	.	.	/	/	/
Cc1ccc(-c2[nH]c3ccccc3c2SCCNC(=O)c2cc3ccccc3oc2=O)cc1	.	.	.	.	6	.	.	.	.
O=C(OCC(=O)N1CCCc2ccccc21)c1cnc(Cl)c(Cl)c1	.	.	.	.	.	.	.	.	.
COc1ccc(Cl)cc1NC(=O)CN(C)C(C)C(=O)NC(=O)NC1CCCCC1 (stereo not drawn)	.	.	.	.	.	.	.	.	.
O=C(CSCc1ccc(Cl)cc1)NCCSCc1ccco1	.	.	.	.	.	.	.	.	.
COc1ccccc1N1CCN(CCN2C(=O)CC(=C3c4ccccc4-c4ccccc43)C2=O)CC1	/	.	.	.	.	.	.	.	.
O=C(O)c1ccccc1C(=O)Nc1ccc(Oc2ccc3ccccc3c2)cc1	.	.	.	.	.	.	.	.	.
N#CC1=C2SCN(c3ccccc3)CN2C(=O)CC1c1ccccc1Cl (stereo not drawn)	.	.	.	.	.	.	.	.	.
O=C(c1ccc(C(F)(F)F)cc1)C1CCCN(Cc2cccn2-c2ncccn2)C1 (stereo not drawn)	.	.	.	.	.	.	.	.	.
Clc1ccc(C2[C@H]3CN(Cc4cccnc4)[C@H](c4ccccc4)C34CC2(c2ccccc2)C4)cn1 (stereo partly drawn)	.	.	-9.8	.	.	.	30%	.	35%
O=C(Nc1nnc(-c2ccc3c(c2)CCCC3)o1)c1ccccc1	.	33	.	.	.	.	.	.	.
COc1cccc(OCc2cc(C(=O)NCCc3cccc(C)n3)no2)c1	.	.	.	.	.	.	/	/	/
Cc1ccc(CSc2nnc(SCC(=O)N/N=C/C=C/c3ccccc3[N+](=O)[O-])s2)cc1	.	.	-15	.	.	.	64%	.	30%
CC(C)CCNC(=O)c1c(CSc2ccccc2)noc1C(=O)NCc1ccccc1	.	.	.	.	.	.	.	.	.
CC1(C)CC(N(Cc2ccc(F)cc2)C(=O)c2ccc(F)cc2)CCO1 (stereo not drawn)	.	.	.	.	.	.	/	/	/
O=C(CNC(=O)c1ccccc1Br)Nc1cccc(S(=O)(=O)Nc2ccccc2Cl)c1	.	/	/	/	/	/	/	/	/
O=C(NCc1ccncc1)c1ccc(NS(=O)(=O)c2ccc(F)cc2)cc1	.	/	/	/	/	/	/	/	/
COc1ccc(NC(=O)c2cc(-c3ccccc3)nc3c2cnn3C(C)C)c(OC)c1	.	/	/	/	/	/	/	/	/
CC1(C)C(=S)N(Cc2ccccc2)c2ccccc21	.	.	.	.	.	.	/	/	/
SMILES	KCNK3 block	KCNQ1 pot	KCNK9 inh	Kir21 block	KCNQ1 inh	hERG protect	KCNK9 inh conf	Kir21 sel	KCNK9 uninduced
COc1cccc(NC(=O)CN(C)C(=O)C2CC(=O)N(CCc3ccc(OC)c(OC)c3)C2)c1 (stereo not drawn)	.	/	/	/	/	/	/	/	/
COc1ccc(S(=O)(=O)N2CCCCC2)cc1NC(=O)CCOc1cc(C)ccc1C	.	/	/	/	/	/	/	/	/
Cc1ccc(COn2c(-c3ccc(Cl)cc3)nc3ccc([N+](=O)[O-])cc32)cc1	.	.	.	.	.	.	/	/	/
O=C(Nc1ccccc1)OC1CC2CC1C1CCCC21 (stereo not drawn)	.	.	.	.	.	.	.	.	.
CCC(C)(C)n1nnnc1C(c1cccs1)N1CCc2ccccc21 (stereo not drawn)	.	.	-9.17	.	.	.	51.0%	.	35.5%
COc1cc(OC)c(CN2CCC(Cc3ccccc3)CC2)cc1Br	.	.	.	-4.8	.	.	.	.	.
CCc1ccc(S(=O)(=O)NCCc2csc(-c3ccccc3)n2)s1	.	.	-10	-4.5	.	.	50%	38%	39%
CCOC(=O)C(Sc1cc(-c2ccccc2)nc2ncnn12)C(C)=O (stereo not drawn)	.	.	.	.	.	.	/	/	/
CCCCCCCCN1[C@@H](CC(=O)OC)c2cc(F)ccc2S1(=O)=O	.	.	.	.	.	.	/	/	/
Cc1cc(C(=O)COC(=O)c2ccc3c(c2)OCO3)c(C)n1Cc1cccs1	.	.	.	.	.	.	.	.	.
Cc1ccc(C)c(N2CCN(C(=O)CCS(=O)(=O)c3ccc4c(c3)oc(=O)n4C)CC2)c1	.	.	.	.	.	.	.	.	.
Cc1nc(C#N)c(NCc2ccc3c(c2)OCO3)o1	.	.	.	.	.	.	/	/	/
CC(C)(C)n1nnnc1C(c1cccc(C#N)c1)N1CCC(Cc2ccccc2)CC1 (stereo not drawn)	-11.4	.	-18	.	.	.	60.5%	.	34.5%
COc1ccc(OC)c(CN2CCN(Cc3cccc4ccccc34)CC2)c1	.	.	.	.	.	.	.	.	.
CCCCc1ccc(-n2nnnc2SCC(=O)Nc2cc(OC)c([N+](=O)[O-])cc2C)cc1	.	.	.	.	.	.	.	.	.
Cc1cc(C)cc(NC(=O)CN2C(=O)COc3ccc(S(=O)(=O)N4CCCC4)cc32)c1	.	.	.	.	.	.	/	/	/
COc1ccc(S(=O)(=O)N(C)c2ccc(C(=O)Nc3ccccc3C(=O)N3CCOCC3)cc2)cc1OC	.	.	.	.	.	.	/	/	/
O=C(CSc1ccc(Cl)cc1)OCC(=O)N1CCN(c2ccccc2)CC1	.	/	/	/	/	/	/	/	/
CN(Cc1ccccc1)C(=O)CSc1nc2c(c(C(F)(F)F)n1)CCc1ccccc1-2	.	.	.	.	.	.	.	.	.
O=C(CCn1c(=O)oc2ccc(Cl)cc21)NCCCN1CCOCC1	.	.	.	.	.	.	/	/	/
c1ccc(-c2cn(-c3ccccc3)c3[n+]2CCCS3)cc1	.	.	.	.	.	.	/	/	/

Assay outcomes from PubChem BioAssay.
